Measured values pooled from the literature.
Each line is one published result; the experiments were not run side by side.
Target: Rho-associated protein kinase 2 (ROCK2, Homo sapiens, UniProt O75116)

| SMILES | test | setting | endpoint | value |
| --- | --- | --- | --- | --- |
| Cn1cnc(Br)c1C1=CN(c2ncnc3[nH]cnc23)CCS1 | enzyme activity, inhibitor, radiometric | 50 nM | inhibition | 18.6% |
| CC(C)(C)c1nc2c(s1)c1nc(N)ncc1c1ccc(NS(=O)(=O)c3c(F)cccc3F)c(F)c12 | enzyme activity, inhibitor, radiometric | 1 µM | remaining activity | 100% |
| CC(=O)N1CCC(c2ccc(C(=O)NC3=NCCN3)cc2C(F)(F)F)CC1 | cell-free assay, competition with immobilised ligand | 1 µM | remaining binding | 73% |
| CC(C)c1ccc(NC(=O)c2cccs2)c(-c2nc3ccccc3[nH]c2=O)c1 | enzyme activity, inhibitor | 1 µM | activity vs control | 119% |
| CNc1cccc2cc(C(=O)Nc3ccc(C(=O)O)cc3)c(=O)[nH]c12 | enzyme activity, inhibitor | 10 µM | inhibition | 7.9% |
| Cn1cncc1C1=CN(c2ncnc3[nH]cnc23)CCS1 | enzyme activity, inhibitor, radiometric | 2 µM | inhibition | 93.3% |
| CN(c1ncccc1CNc1nc(Nc2ccc3c(c2)CC(=O)N3)ncc1C(F)(F)F)S(C)(=O)=O | enzyme activity, inhibitor | 1 µM | inhibition | 11.3% |
| COc1ccc2c(c1)O[C@H](c1ccc(OC)c(OC)c1)C[C@@H]2NC(=O)C1(c2ccc3c(c2)OC(F)(F)O3)CC1 | cell-free assay, competition with immobilised ligand | 1 µM | remaining binding | 88% |
| FC(F)c1nc2ccccc2n1-c1nc(N2CCOCC2)nc(N2CCOCC2)n1 | enzyme activity, inhibitor | 10 µM | remaining activity | 85% |
| Nc1ncnc2occ(-c3ccc(NC(=O)Nc4cc(C(F)(F)F)ccc4F)cc3)c12 | cell-free assay, inhibitor | 20 µM | remaining signal | 0% |
| O=C1Nc2ccc(Cl)cc2C1=Cc1cc(Cl)c(O)c(Cl)c1 | cell-free assay | 0.5 µM | remaining signal | 90.6% |
| FC(F)(F)c1ccc2c(c1)nc(-c1cccnc1)n2C1CC1 | cell-free assay, competition with immobilised ligand | 1 µM | remaining binding | 100% |
| CS(=O)(=O)CCNCc1ccc(-c2ccc3ncnc(Nc4ccc(OCc5cccc(F)c5)c(Cl)c4)c3c2)o1 | cell-free assay | 0.5 µM | remaining signal | 92.7% |
| CNCc1ccc(-c2cc(-c3nc(-c4ccc(S(=O)(=O)C(C)C)cc4)cnc3N)on2)cc1 | enzyme activity, inhibitor | 0.4 µM | inhibition | 0% |
| Cc1c(NC(=O)c2cc(C(N)=O)nc3cc(F)ccc23)c(C(F)(F)F)nn1Cc1ccc(C(C)(C)C)cc1 | cell-free assay, competition with immobilised ligand | 1 µM | remaining binding | 100% |
| Cc1ccc(-n2nc(C(C)(C)C)cc2NC(=O)Nc2ccc(OCCN3CCOCC3)c3ccccc23)cc1 | enzyme activity, inhibitor | 10 µM | inhibition | -3% |
| CCCOc1ccc(OC)c(F)c1C(=O)c1ccc(C(=O)N[C@@H]2CNC[C@H]2NC(=O)c2ccc3[nH]ncc3c2)cc1 | enzyme activity, inhibitor | 0.75 µM | remaining activity | 4% |
| CC(=O)C1=C(C)N(c2cccc(C(F)(F)F)c2)C(=O)N[C@@H]1c1ccc(C#N)nc1 | cell-free assay, competition with immobilised ligand | 1 µM | remaining binding | 86.1% |
| Cc1ccc(Nc2nccc(N(C)c3ccc4c(C)n(C)nc4c3)n2)cc1S(N)(=O)=O | enzyme activity, inhibitor | 0.3 µM | inhibition | -15% |

| SMILES | test | setting | endpoint | value |
| --- | --- | --- | --- | --- |
| Fc1cccc(-n2cnc3c(NCc4nc5c(F)c(F)ccc5[nH]4)nc(N4CCOCC4)nc32)c1 | binding, competition with immobilised ligand | 10 µM | binding vs control | 54% |
| CNC(=O)c1cc(Oc2ccc(NC(=O)Nc3ccc(Cl)c(C(F)(F)F)c3)cc2)ccn1 | enzyme activity, inhibitor | 0.3 µM | inhibition | -11% |
| O=C1NC(=O)c2cc(Nc3ccc(F)cc3)c(Nc3ccc(F)cc3)cc21 | cell-free assay | 0.5 µM | remaining signal | 92.8% |
| CN(C(=O)c1ccccc1)c1cc(N(C)c2ccc3c(c2)CCc2ccc(C(=O)NCCN4CCOCC4)cc2C3=O)ccc1F | cell-free assay, competition with immobilised ligand | 1 µM | remaining binding | 100% |
| Cc1cc(NC(=O)c2cccc3cc(-c4cccc5[nH]nc(N)c45)ccc23)ccc1F | enzyme activity, inhibitor | 0.1 µM | activity vs control | 98% |
| CC/C(=N\NC(=O)C(C)Nc1ccccc1)c1ccc(O)c(C)c1O (stereo not shown) | enzyme activity, inhibitor | 0.1 µM | inhibition | 25.7% |
| C=CC(=O)Nc1cc(Nc2nccc(Nc3cc(Cl)c(F)cc3C(C)(C)O)n2)c(OC)cc1N1CC[C@@H](N(C)C)C1 | enzyme activity, inhibitor | 1 µM | inhibition | 15% |
| O=C(Nc1cnn(-c2csc(C(=O)NC3COC3)c2)c1)Nc1ccccc1Cl | enzyme activity, inhibitor | 5 µM | remaining activity | 100% |
| Nc1nc(NC2CCCCC2)sc1C(=O)c1ccccc1 | enzyme activity, inhibitor | 10 µM | remaining activity | 97% |
| O=C(CSc1nc2nccnc2c(=O)n1CCc1ccccc1)Nc1nccs1 | enzyme activity, inhibitor | 10 µM | inhibition | 2% |
| N#CCCc1ccc2c(c1)-c1[nH]c3ccc([N+](=O)[O-])cc3c1CC(=O)N2 | cell-free assay | 0.5 µM | remaining signal | 28.6% |
| NS(=O)(=O)c1cc(NC(=O)C2(c3ccccc3Cl)CC2)ccc1Oc1cccc(Cl)c1 | cell-free assay, competition with immobilised ligand | 1 µM | remaining binding | 100% |
| O=C(Nc1cnn(-c2csc(C(=O)NC3COC3)c2)c1)Nc1c(F)cccc1Cl | enzyme activity, inhibitor | 5 µM | remaining activity | 107% |
| Cc1cnc(NC2CCOCC2)nc1-n1cnc(C(=O)NC(CN)c2cc(F)cc(Cl)c2)c1 (stereo not shown) | enzyme activity, inhibitor, radiometric | 1 µM | remaining activity | 25% |
| C[C@H](c1ccnc(Nc2nc3ccc(-c4cc(N(C)C)ncn4)cc3[nH]2)c1)N1CCN(C(=O)CC(F)(F)F)CC1 | cell-free assay, competition with immobilised ligand | 0.1 µM | remaining binding | 100% |
| COc1cc(Nc2cnc(C#N)c(O[C@H](C)CN(C)C)n2)ncc1-c1cnn(C)c1 | enzyme activity, inhibitor, radiometric | 1 µM | remaining activity | 92% |
| COc1cc2ncnc(Nc3ccc(Oc4ccccc4)c(C)c3C)c2cc1OC | enzyme activity, inhibitor | 1 µM | inhibition | 8% |
| CCN(CC)c1ccc(C2=NNC(=O)CC2C)cc1[N+](=O)[O-] (stereo not shown) | enzyme activity, inhibitor | 10 µM | remaining activity | 99% |
